Data from ChEMBL document CHEMBL1154414, “In vitro and in vivo activities of T-705 against arenavirus and bunyavirus infections” (Antimicrob Agents Chemother, 2007).
The source made the active and inactive calls. No cut-off for these calls is given here.

Columns and labels:
Punta Toro virus [1] = test: Antiviral activity against 5000 PFU Punta Toro virus Adames infected C57BL/6 mouse assessed as mean day of death at 10 mg/kg, po twice daily for 5 days administered 24 hrs post viral challenge; assay type: functional
In short: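 PTV was inoculated subcutaneously into mice in groups of 15 (25–30 placebo). Dosing was by oral gavage twice daily for 5–7 days, with T-705 suspended in 0.4% CMC and ribavirin in saline. Remaining animals were observed 21–28 days for survival and day of death. Test doses had first been checked for tolerance in uninfected animals.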

Punta Toro virus [2] = test: Antiviral activity against 5000 PFU Punta Toro virus Adames infected C57BL/6 mouse assessed as mean viral titer per 0.1 g of liver at 30 mg/kg, po twice daily administered 24 hrs post viral challenge measured on day 3 of viral infection; assay type: functional
In short: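 Mice were infected subcutaneously with PTV and dosed by oral gavage twice daily; 5 per group (10 placebo) were killed on day 3 or 4. Liver homogenate or serum was serially diluted onto triplicate LLC-MK2 monolayers, and CPE was read 6–8 days later. 50% endpoints gave log10 CCID50 per 0.1 g liver or 0.1 ml serum. Detection range was 2.8–9.5; undetectable samples were assigned <2.8.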

Punta Toro virus [3] = test: Antiviral activity against 5000 PFU Punta Toro virus Adames infected C57BL/6 mouse assessed as mean serum ALT levels at 10 mg/kg, po twice daily administered 24 hrs post viral challenge measured on day 3 of viral infection; assay type: functional
In short: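 C57BL/6 mice received subcutaneous PTV, then oral gavage twice daily for 5–7 days. T-705 was given in 0.4% CMC and ribavirin in saline. Five mice per group (10 placebo) were killed on day 3 or 4, and serum was collected. ALT activity was measured by kinetic assay. Three sham-infected mice set baselines.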

Punta Toro virus [4] = test: Antiviral activity against Punta Toro virus Adames infected Syrian golden hamster assessed as survival at 30 mg/kg, po twice daily for 6 days administered 4 hrs before viral challenge; assay type: functional
In short: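 Hamsters (groups of 15, placebo 25-30) were challenged subcutaneously with 50 PFU and dosed twice daily by oral gavage in 0.4% CMC vehicle.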

La Crosse virus = test: Antiviral activity against La Crosse virus assessed as inhibition of virus-induced visual cytopathic effect after 3 to 5 days; assay type: functional, organism-based
In short: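 Virus diluted in 2% FBS medium was added with half-log drug dilutions at infection. Plates were incubated at 37°C, 5% CO2, until maximal CPE in infected controls, then scored visually 3–5 days post-infection. EC50 was derived by regression analysis.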

Rift Valley fever virus = test: Antiviral activity against Rift Valley fever virus MP-12 assessed as inhibition of virus-induced visual cytopathic effect after 3 to 5 days; assay type: functional, organism-based
In short: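 Virus in medium with 2% FBS was used at the CCID50 that gave maximal CPE. Half-log drug dilutions (DMSO stock, ≤1% DMSO at the top concentration) were added at infection. EC50 was derived by regression analysis.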

Pichinde virus [5] = test: Antiviral activity against Pichinde virus An 4763 infected Syrian golden hamster assessed as animals with detectable virus level in serum at 50 mg/kg, po twice daily for 7 days administered 72 hrs post viral-challenge measured on day 7 of viral infection; assay type: functional
In short: (§1)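 Hamsters (groups of 15, placebo 25-30) were dosed orally by gavage twice daily (drug suspended in 0.4% CMC) after bilateral intraperitoneal challenge with 65 PFU. Five per group were killed on day 7. Liver homogenate or serum was serially diluted onto triplicate B-SC-1 wells, CPE was read at 6-8 days, and the 50% endpoint was taken. Range was 2.8-9.5 log10 CCID50/0.1 g or 0.1 ml, with undetectable assigned <2.8.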

Pichinde virus [6] = test: Antiviral activity against Pichinde virus An 4763 infected Syrian golden hamster assessed as mean serum ALT levels at 20 mg/kg, po twice daily for 7 days administered 72 hrs post viral-challenge measured on day 7 of viral infection; assay type: functional
In short: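 Hamsters were challenged intraperitoneally (bilateral, 65 PFU) and given twice-daily oral gavage doses (0.4% CMC vehicle). Five per group were sacrificed on day 7 and serum was collected. Serum ALT activity was measured by kinetic assay. Three sham-infected animals set the baselines.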

Punta Toro virus [7] = test: Antiviral activity against 500 PFU Punta Toro virus Adames infected C57BL/6 mouse assessed as animals with detectable virus level in serum at 30 mg/kg, po twice daily administered 24 hrs post viral challenge measured on day 3 of viral infection; assay type: functional
In short: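 T-705 was suspended in 0.4% carboxymethylcellulose and given by oral gavage twice daily. Mice were infected subcutaneously with PTV. Five mice per group (10 placebo) were sacrificed on day 3 or 4. Liver homogenate or serum was serially diluted onto triplicate LLC-MK2 monolayers, and CPE was read at 6–8 days. The detection limit was 2.8 log10 CCID50 per 0.1 g liver or 0.1 ml serum.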

Punta Toro virus [8] = test: Antiviral activity against Punta Toro virus Adames infected Syrian golden hamster assessed as mean viral titer per 0.1 mL of serum at 30 mg/kg, po twice daily administered 4 hrs before viral challenge measured on day 4 of viral infection; assay type: functional
In short: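 Hamsters received twice-daily oral gavage doses (0.4% CMC) after subcutaneous challenge with 50 PFU. Five per group were killed on day 3 or 4. Liver homogenate or serum was serially diluted onto triplicate LLC-MK2 wells, CPE was read at 6-8 days, and the 50% endpoint was taken. Range was 2.8-9.5 log10 CCID50/0.1 g or 0.1 ml, with undetectable assigned <2.8.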

Punta Toro virus [9] = test: Antiviral activity against Punta Toro virus Adames infected Syrian golden hamster assessed as mean serum ALT levels at 30 mg/kg, po twice daily administered 4 hrs before viral challenge measured on day 4 of viral infection; assay type: functional
In short: (§2)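 Hamsters were challenged subcutaneously with 50 PFU and dosed twice daily by oral gavage in 0.4% CMC. Five per group were sacrificed on day 3 or 4. Livers were scored 0-4 for icterus, and serum ALT was measured by kinetic assay against three sham-infected baseline animals.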

Punta Toro virus [10] = test: Antiviral activity against Punta Toro virus Adames infected Syrian golden hamster assessed as inhibition of liver damage at 30 mg/kg, po twice daily administered 4 hrs before viral challenge measured on day 4 of viral infection; assay type: functional, organism-based; set-up: dose 30 mg/kg; in short: as §2
Tacaribe virus = test: Antiviral activity against Tacaribe virus TRVL11573 in Vero cells assessed as inhibition of virus-induced visual cytopathic effect after 7 to 8 days; assay type: functional, organism-based; settings: Mammarenavirus tacaribeense
In short: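 Subconfluent (50-70%) Vero cells were infected with virus in 2% FBS medium at the CCID50 giving maximal CPE. Half-log drug dilutions were added at infection. EC50 was obtained by regression analysis.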

Pichinde virus [11] = test: Antiviral activity against Pichinde virus An 4763 infected Syrian golden hamster assessed as mean viral titer per 0.1 g of liver at 40 mg/kg, po twice daily for 7 days administered 4 hrs before viral-challenge measured on day 7 of viral infection; assay type: functional; in short: as §1
Pichinde virus [12] = test: Antiviral activity against Pichinde virus An 4763 infected Syrian golden hamster assessed as mean day of death at 20 mg/kg, po twice daily for 7 days administered 24 hrs post viral-challenge; assay type: functional
In short: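 Groups of 15 hamsters (placebo 25-30) were challenged intraperitoneally (bilateral, 65 PFU) and dosed twice daily by oral gavage in 0.4% CMC for 5 to 7 days.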

Pichinde virus [13] = test: Antiviral activity against Pichinde virus An 4763 infected Syrian golden hamster assessed as mean viral titer per 0.1 mL of serum at 50 mg/kg, po twice daily for 7 days administered 24 hrs post viral-challenge measured on day 7 of viral infection; assay type: functional; in short: as §1
Pichinde virus [14] = test: Antiviral activity against Pichinde virus An 4763 infected Syrian golden hamster assessed as mean viral titer per 0.1 mL of serum at 20 mg/kg, po twice daily for 7 days administered 24 hrs post viral-challenge; assay type: functional; in short: as §1

Row | Compound | Activity (Punta Toro virus [1]) | log10CCID50 (Punta Toro virus [2]) | Activity (Punta Toro virus [3]) | survival at 30 mg/kg (Punta Toro virus [4]; Punta Toro virus, Adames) | EC50 (La Crosse virus) | EC50 (Rift Valley fever virus) | Activity (Pichinde virus [5]) | Activity (Pichinde virus [6]) | Activity (Punta Toro virus [7]) | log10CCID50 (Punta Toro virus [8]) | Activity (Punta Toro virus [9]) | Activity (Punta Toro virus [10]) | EC50 (Tacaribe virus) | log10CCID50 (Pichinde virus [11]) | Activity (Pichinde virus [12]) | log10CCID50 (Pichinde virus [13]) | log10CCID50 (Pichinde virus [14]) | Activity (Punta Toro virus [4])
1 | NC(=O)c1nc(F)cnc1O [FAVIPIRAVIR] | 4.4 days | <2.9 | 2274 IU/L | 90% | 32 µM | 32 µM | 100% | 1890 IU/L | 80% | <4.5 | 25 IU/L | Active | 6 µM | <3.2 | 9.5 days | <5.1 | >9 | 
2 | NC(=O)c1ncn([C@@H]2O[C@H](CO)[C@@H](O)[C@H]2O)n1 [RIBAVIRIN] | 4 days | <2.9 | 1515 IU/L |  | 70 µM | 53 µM | 100% | 67 IU/L | 80% | <2.8 | 13 IU/L | Active | 10 µM | <3.2 | 18 days | <3.5 | <5.1 | 70%
